These results are taken from the array DNA melting data of Ke et al. (doi:10.1101/2024.01.08.574731).

The nature of data set [1]: folding enthalpy; higher = less favourable; fluorescence melt of hairpins on a sequencing array, two-state fit. To be noted: sodium 0.088 M. The gist of the method: (§1)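 Library hairpins on a sequenced MiSeq flow cell carried annealed Cy3 and quencher oligos, and their Cy3 fluorescence was imaged in 50 mM Na-HEPES pH 8.0 with 25 mM NaCl, in 2.5 °C steps up to 60 °C. Signals were normalised to Cy3 before quenching and to control constructs. Melting temperature and folding enthalpy were obtained from bootstrapped two-state fits, combined by inverse-variance weighting across four replicates, and the fitted temperatures were then raised by 9.35 °C to match UV melts.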

Data set [2] can be described thus: melting temperature; fluorescence melt of hairpins on a sequencing array, two-state fit, raised by 9.35 °C to match UV melts. To be noted: sodium 0.088 M. The gist of the method:
as §1

As to GGTGATCGAAAGATTACC (((.(((....))).))), the folding enthalpy in data set [1] is -46.1 kcal/mol. In data set [2], the Tm is 51.1 °C.

Consider GGTGATGGAAACACCACC ((((.((....)).)))), for which the folding enthalpy in data set [1] was -23.8 kcal/mol. Further, the Tm in data set [2] was 46.6 °C.

Regarding GGTGATGGAAACATCGTC (..((((....))))..), in data set [1], the folding enthalpy was -18.1 kcal/mol. In addition, the Tm in data set [2] came out at 32.9 °C.

As for GGTGCACGAAAGTGGACC (((.(((....))).))), in data set [1], the folding enthalpy is -38.1 kcal/mol. Further, the Tm in data set [2] was found to be 65.7 °C.

Take GGTGCAGCGAAAGCTACC (((..(((....)))))): the folding enthalpy in data set [1] was -13.6 kcal/mol. For the same sequence, the Tm in data set [2] was found to be 39.1 °C.

For the sequence GGTGCAGGAAACCACACC ((((..(....)..)))), the folding enthalpy in data set [1] is -21.4 kcal/mol. Moreover, the Tm in data set [2] is 34.9 °C.

As for GGTGCATCGAAAGATACC (((..(((....)))))), in data set [1], the folding enthalpy was -10.2 kcal/mol. The Tm in data set [2] is 27.9 °C.

As to GGTGCCGAAAGGCAGACC ((((((....)))..))), the folding enthalpy in data set [1] was -12.1 kcal/mol. Besides, the Tm in data set [2] stood at 52.2 °C.

As for GGTGCCGAAAGGCTCACC ((((((....)))..))), the folding enthalpy in data set [1] was -11.6 kcal/mol. In data set [2], the Tm came to 46.3 °C.

Turning to GGTGCCGAAAGGCTTACC ((((((....)))..))), the folding enthalpy in data set [1] is -13.7 kcal/mol. For the same sequence, the Tm in data set [2] turned out to be 44.1 °C.

For GGTGCGCGAAAGCGACC (((.(((....)))))), in data set [1], the folding enthalpy is -15.3 kcal/mol. Besides, in data set [2], the Tm was determined as 56.7 °C.

For the sequence GGTGCGGGAAACCGCGTC (..((((....))))..), in data set [1], the folding enthalpy is -11.5 kcal/mol. Moreover, in data set [2], the Tm amounted to 44.1 °C.

On to GGTGCGGGAAACTGCGCC ((.((.(....).)).)), for which, in data set [1], the folding enthalpy is -49.1 kcal/mol. In data set [2], the Tm came to 52.7 °C.

For the sequence GGTGCTGGAAACAGCATC (.(((((....))))).), the folding enthalpy in data set [1] is -30.3 kcal/mol. Further, in data set [2], the Tm worked out at 54.1 °C.

GGTGGAGGAAACTCCATC (.(((((....))))).): the folding enthalpy in data set [1] is -26.6 kcal/mol. Moreover, in data set [2], the Tm turned out to be 49.4 °C.

Turning to GGTGGAGGAAACTCCGTC (..((((....))))..), in data set [1], the folding enthalpy is -15.4 kcal/mol. Further, in data set [2], the Tm was found to be 37.8 °C.

Regarding GGTGGAGGAAACTCTGCC ((..(((....)))..)), the folding enthalpy in data set [1] is -27 kcal/mol. Besides, in data set [2], the Tm came out at 42 °C.

Consider GGTGGAGGAAACTTCACC ((((.((....)).)))), for which the folding enthalpy in data set [1] is -33.4 kcal/mol. Moreover, in data set [2], the Tm was 50.1 °C.

Consider GGTGGCACGAAAGTGACC (((..(((....)))))), for which the folding enthalpy in data set [1] is -15.5 kcal/mol. Also, the Tm in data set [2] was found to be 45.6 °C.

Regarding GGTGGCGAAAGCCCGACC ((((((....)))..))), in data set [1], the folding enthalpy is -12.8 kcal/mol. Further, in data set [2], the Tm was 41.5 °C.

Turning to GGTGGCGAAAGCCGAACC ((((((....)))..))), the folding enthalpy in data set [1] is -14.9 kcal/mol. Moreover, the Tm in data set [2] worked out at 45.3 °C.

Regarding GGTGGCGGAAACGCTGCC ((..(((....)))..)), the folding enthalpy in data set [1] is -31.8 kcal/mol. The Tm in data set [2] was 54.5 °C.

Take GGTGGGGGAAACTCCACC (((((.(....).))))): the folding enthalpy in data set [1] is -45.9 kcal/mol. The Tm in data set [2] is 56.4 °C.

GGTGGTGCGAAAGCAACC (((..(((....)))))): the folding enthalpy in data set [1] was -15.4 kcal/mol. Also, the Tm in data set [2] is 53.3 °C.

As for GGTGGTGGAAACATCACC ((((.((....)).)))), the folding enthalpy in data set [1] was -41.3 kcal/mol. Further, the Tm in data set [2] was found to be 52.3 °C.

Take GGTGGTGGAAACATCGCC ((.(.((....)).).)): the folding enthalpy in data set [1] was -27.4 kcal/mol. The Tm in data set [2] turned out to be 44.6 °C.

GGTGGTTCGAAAGAAACC (((..(((....)))))): the folding enthalpy in data set [1] is -20.4 kcal/mol. Further, the Tm in data set [2] came out at 41.5 °C.

Turning to GGTGTACGAAAGTATACC (((.(((....))).))), the folding enthalpy in data set [1] is -47.6 kcal/mol. For the same sequence, the Tm in data set [2] was determined as 53.3 °C.

With GGTGTAGAAATACACC ((((((....)))))), in data set [1], the folding enthalpy was -29.6 kcal/mol. For the same sequence, in data set [2], the Tm was found to be 53.7 °C.

On to GGTGTAGGAAACTACATC (.(((((....))))).), for which the folding enthalpy in data set [1] is -27.4 kcal/mol. Further, the Tm in data set [2] was determined as 42.2 °C.

As for GGTGTAGGAAACTATGCC ((..(((....)))..)), in data set [1], the folding enthalpy is -32.3 kcal/mol. In addition, the Tm in data set [2] was found to be 35.7 °C.

Regarding GGTGTCCGAAAGGAAACC (((.(((....))).))), the folding enthalpy in data set [1] was -27.9 kcal/mol. Besides, the Tm in data set [2] is 52.7 °C.

For the sequence GGTGTCGAAAGACCCACC ((((((....)))..))), the folding enthalpy in data set [1] is -12.1 kcal/mol. Further, in data set [2], the Tm was found to be 45.1 °C.

For the sequence GGTGTCGGAAACGACGCC ((.((((....)))).)), in data set [1], the folding enthalpy is -28.6 kcal/mol. Moreover, the Tm in data set [2] is 64.5 °C.

With GGTGTCGGAAACGATGCC ((..(((....)))..)), the folding enthalpy in data set [1] is -26.7 kcal/mol. Besides, in data set [2], the Tm was 49.4 °C.

On to GGTGTGGGAAACTGCACC ((((..(....)..)))), for which the folding enthalpy in data set [1] was -26.3 kcal/mol. The Tm in data set [2] came out at 47.7 °C.

As to GGTGTTCGAAAGAAACC (((.(((....)))))), the folding enthalpy in data set [1] was -14.1 kcal/mol. In addition, the Tm in data set [2] amounted to 34.1 °C.
